# Compound activity (PubChem BioAssay)
# M1 antagonist = M1 muscarinic receptor (rat) antagonism; 64,000 tested, 3.4% active; B-score at 10 µM; P08482; AID 628; CHO-M1 cells, Fluo-4 calcium, ACh EC80 antagonist mode; active compounds read low;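 active means calcium fluorescence response, raw or row-and-column corrected B-score, differing from the plate sample mean either way at a set confidence level, mostly lower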
# HEK293 NFkB inh = inhibitors of the PMA/ionomycin-induced NF-kB reporter in HEK293 cells. HEK-293 NF-kB luciferase reporter, luminescence. inhibition, % at 3 µM. 62,000 tested, 0.21% active;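 active means inhibition above the mean of all tested compounds plus 3 SD, cut at about 40% in these data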;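 further: 0% = stimulated DMSO wells and 100% = 10 µM reference inhibitor 5653914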
#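 Reagent: PMA plus ionomycin mix as NF-kB-activating stimulus. Assay system: NF-kB luciferase reporter HEK-293 cells. Technique: luminescence from luciferase substrate reagent. Incubation: 1 h compound pre-incubation, 16 h PMA/ionomycin at 37 °C. Benchmarks: DMSO only as uninhibited control, 10 µM reference inhibitor as full inhibition. Repeats: tested once.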
# Jurkat tox 60K = reduces viability or proliferation of Jurkat cells; Jurkat E6.1 viability, ATP luminescence, 48 h; inhibition, % at 4 µM; 56,000 tested, 1.2% active;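 active means inhibition above the mean inhibition of all tested compounds plus 3 SD, cut at about 28% in these data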
# M1 agonist = M1 muscarinic receptor agonism; CHO-M1 cells, Fluo-4 calcium fluorescence, agonist mode; active compounds read high; B-score at 10 µM; 64,000 tested, 3% active; AID 626;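 active means fluorescence rise, raw or as B-score row- and column-corrected plate score, outside the 99.7% band of its plate's samples, either direction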
# D1 mod = allosteric modulators of human D1 dopamine receptor; P21728; HEK293 D1, CRE-luciferase, dopamine EC30 potentiation; actives deviate in either direction; B-score at 10 µM; 58,000 tested, 5.9% active;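 active means luminescence count or its row- and column-corrected plate score outside the 99.7% band of the plate's sample wells, on either side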
# Target sequence (P21728 whole entry, looked up): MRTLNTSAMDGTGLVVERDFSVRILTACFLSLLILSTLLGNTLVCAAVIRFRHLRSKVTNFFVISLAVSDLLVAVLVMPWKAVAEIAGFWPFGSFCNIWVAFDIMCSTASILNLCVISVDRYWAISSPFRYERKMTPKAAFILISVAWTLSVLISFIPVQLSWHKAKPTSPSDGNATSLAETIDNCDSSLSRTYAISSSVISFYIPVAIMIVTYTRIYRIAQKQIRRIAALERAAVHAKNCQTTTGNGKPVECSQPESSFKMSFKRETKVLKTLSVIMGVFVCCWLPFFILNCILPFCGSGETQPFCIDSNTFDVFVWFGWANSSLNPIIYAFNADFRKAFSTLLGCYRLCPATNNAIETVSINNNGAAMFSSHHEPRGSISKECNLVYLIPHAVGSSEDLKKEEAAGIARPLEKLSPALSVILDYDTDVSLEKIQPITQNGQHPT
# mHtt clearance = compounds clearing mutant huntingtin protein; HeLa Exon1htt(103Q)mCFP, aggregate imaging; zero = plate's median compound well; 47,000 tested, 0.42% active; AID 853; inhibition, % at 1.5 µM;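 active means inhibition of aggregate fluorescence above about 70%, also judged a hit by eye on the cell image, limit read from the data, passing the limit was not always enough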;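 further: cells exposed to compound for three days before fixation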
# * marks the source's active call; other numbers are inactive results; ? = inconclusive; . = not tested or not shown. A selection: hits, their analogues and other compounds. The true share with any hit is near 9.5%.
SMILES,M1 antagonist,HEK293 NFkB inh,Jurkat tox 60K,M1 agonist,D1 mod,mHtt clearance
CCOC(=O)C(NC(C)=O)(OCc1ccc(F)cc1)C(F)(F)F (centres undefined),-1.1,2,3,0.18,-5.7*,.
Cc1ccc(OCc2nc(-c3ccccn3)no2)c(Br)c1,-0.62,-15,1,1.8,-5.7*,-10
Cc1cnn(C(=S)NCC2CCCO2)c1 (centres undefined),0.79,9,-6,1.1,0.7,.
Cc1ccc(Nc2nc(C(=O)N3CCC(C(=O)NCCN4CCOCC4)CC3)cs2)cc1,-0.026,10,5,0.12,0.03,74*
CS(=O)(=O)N1CCCC(c2nc(-c3ccc(S(=O)(=O)NCc4ccccc4)cc3)no2)C1 (centres undefined),0.84,30,.,0.57,-3*,.
CC(C)(C)c1ccc(-c2nnc3sc(-c4ccncc4)nn23)cc1,8.9*,10,25,-0.62,2.4,.
COc1cccc(C2=CC(c3cccc(OC)c3OC)n3nnnc3N2)c1 (centres undefined),-0.72,16,67*,-1.4,2,.
COC(=O)c1ccc(C(=O)OC)c(NC(=O)CCc2ccc(C)o2)c1,-0.27,6,0,-0.43,0.44,-60
O=C(OCc1cc(=O)n2c(n1)sc1ccccc12)c1ccc2c(=O)n3c(nc2c1)CCC3,0.052,10,1,0.7,4.2*,.
CC(=O)NC(C)C(c1cccs1)N1CCN(c2ccccc2)CC1 (centres undefined),-0.58,4,-3,-0.91,-0.95*,-2
Cc1nc2c(c(=O)n1CCC(C)C)c1nc3ccccc3nc1n2Cc1ccc2c(c1)OCO2,0.14,12,4,-0.5,8.8*,.
COc1ccccc1NC(=O)NS(=O)(=O)c1ccc(C)cc1,.,.,.,.,.,-27
CC(=O)c1c(C)[nH]c(C(=O)CSc2nnc(-c3ccccc3)o2)c1C,.,.,.,.,.,8
Cc1ccc(C)c(NC(=O)c2ccccn2)c1,0.59,6,-2,0.091,-1.1,23
O=C(NC1CCCCC1)n1c(=O)oc2ccc(Cl)cc21,0.091,11,5,-0.4,0.018,.
COc1ccc(C2C(C(N)=O)=C(C)Nc3nc(-c4ccccc4OC)nn32)cc1OC (centres undefined),0.044,14,-2,-0.4,-1.4,.
CC(/C=C1\N=C(SCc2ccccc2Cl)SC1=O)=C\c1ccccc1,.,.,.,.,.,15
COc1ccc(-c2nnc(-c3cccs3)o2)cc1OC,0.5,-22,1,1.1,4.6,-32
Nc1ccc(N2CCCCCC2)cc1,1.1,10,37*,-0.064,0.11,.
Cc1cc(C)c2c(n1)nn1c(NCCCn3ccnc3)cc(C)nc21,-3.3*,7,-7,0.26,0.92,.
O=C(/C=C\Nc1ccccn1)c1ccc(Cl)cc1,-0.0069,-35,0,0.12,-6*,37
Cc1cc(C)nc(N2CCCC(C(=O)NCC(c3ccccc3)c3ccccc3)C2)n1 (centres undefined),.,.,.,.,.,88*
CCCCOc1ncnc2c1[nH]c1ccccc12,-1.3,34,76*,0.81,-1,23
CCOC(=O)CS(=O)(=O)c1ccc2ccccc2c1,0.14,7,.,-1.5,0.93,-40
COc1ccc(C(=O)Nc2ccc3oc(Cc4ccc(Cl)cc4)nc3c2)cc1OC,.,.,.,.,.,-11
SMILES,M1 antagonist,HEK293 NFkB inh,Jurkat tox 60K,M1 agonist,D1 mod,mHtt clearance
CCCCN(CC)CCNC(=O)c1cc2c(C)nc3ccccc3c2o1,-1.3,23,13,-0.22,-1.6,.
Cc1ccc2cc(CN(C)C(=O)C3CCCO3)c(=O)[nH]c2c1 (centres undefined),1.5,5,-6,0.96,.,.
CCCn1c(=NC(=O)c2ccncc2)c(C#N)cc2c(=O)n3cccc(C)c3nc21,0.43,10,-4,20*,0.36,.
COCCn1c(C)cc(C(=O)COC(=O)C23CC4CC(CC(O)(C4)C2)C3)c1C,0.8,-26,-4,0.34,-4.6*,-14
O=C(c1cc(-c2ccccc2O)on1)N1CCc2ccccc2C1,-0.022,9,-6,-1.3,0.52,-311
CC(C)Nc1nc(NC(C)C)nc(C(N)=O)n1,0.084,14,-3,-0.55,3,-5
Cc1ccc(S(=O)(=O)c2c(C)nn(C(C)(C)C)c2OC(=O)C(C)(C)C)cc1,-0.31,14,-7,-0.2,-0.96,47
CCOCCn1c(CN2CCCCC2C)nc2c1c(=O)n(C)c(=O)n2C (centres undefined),-3.2*,8,-2,-2.5,0.16,.
COC(=O)C1=C(C)NC(=O)NC1c1ccccc1 (centres undefined),0.94,4,3,-1.1,.,.
O=C(NCc1ccco1)c1cnn2c(C(F)(F)F)cc(-c3ccccc3)nc12,0.012,8,5,-0.15,2,?
COCC(C)n1c(SCC(=O)NC(=O)Nc2ccc3c(c2)OCCO3)nc2ccccc2c1=O (centres undefined),0.21,13,10,0.89,-0.69,.
COc1ccc(Nc2nc(C)cc(C)c2C#N)cc1,1.8,-5,-6,-0.87,1.3,.
CCOc1cc(-n2cnnn2)c(OCC)cc1NC(=O)c1cc2ccc(N(CC)CC)cc2oc1=O,.,.,.,.,.,-30
COc1ccc(CNC(=O)C2CCCN(c3nc4ccccc4o3)C2)c(OC)c1 (centres undefined),0.099,1,-3,-0.079,0.43,16
CCOc1ccc(C(=O)Nc2cccc(C)n2)cc1,0.044,-22,16,-0.13,-6.5*,.
Cc1ccc(Cn2c(Sc3nnc(C)s3)nc3c2c(=O)[nH]c(=O)n3C)cc1,0.51,6,2,2,2.9,.
COC(=O)c1ccccc1NC(=O)CSc1nc(O)cc(=O)n1C1CCCC1,0.69,4,-5,44*,0.93,.
COc1ccc(NC(=O)CSc2nc(C)c3c(c2C#N)CCCC3)cc1,.,.,.,.,.,7
Cc1ccccc1OCC(O)Cn1c(=N)n(CCN2CCOCC2)c2ccccc21 (centres undefined),-0.49,17,.,-0.52,-4.9*,-36
Nc1ccc(C(O)(C(F)(F)F)C(F)(F)F)cc1,.,.,.,.,.,39
O=C(NCCN1C(=O)CCC1=O)c1ccncc1,-0.045,19,-6,-0.35,-0.57,-30
Cc1nnc2c3ccccc3c(-c3cccc4ccccc34)nn12,.,.,.,.,.,-19
CSc1nc(NC(C)C)nc(N2CCOCC2)n1,0.11,14,-1,0.016,18*,-25
CCn1c(SCC(N)=O)nnc1-c1ccco1,0.12,8,-13,-0.22,-1,-6
COc1ccc(NS(=O)(=O)c2ccc(NS(=O)(=O)c3ccc(C)cc3)cc2)nn1,1.3,15,1,-0.11,-0.89,.
SMILES,M1 antagonist,HEK293 NFkB inh,Jurkat tox 60K,M1 agonist,D1 mod,mHtt clearance
CC(C)CNC(=O)C1CC(=O)OC12CCCCC2 (centres undefined),2.1*,14,3,0.92,-0.58,-30
COc1cc(CNC2CCCCCC2)cc(OC)c1,.,.,.,.,.,-34
O=C(CSc1nnc2ccccn12)NC(=O)NC1CCCCC1,-0.093,7,0,-0.15,-5.5*,-14
Cc1cc(=O)[nH]c(Nc2c(C)n(C)n(-c3ccccc3)c2=O)n1,1.3,14,2,-0.45,-1.2,20
O=C(C1CC1)N1CCC(c2nc(-c3ccc(S(=O)(=O)N4CCCC4)cc3)no2)CC1,.,.,.,.,.,-17
CCCCCOC(=O)c1ccc(NC(=O)c2ccco2)cc1,0.67,-11,1,0.013,.,40
